Results as given in ChEMBL document CHEMBL1136314, “Biphenyl-based analogues of thiolactomycin, active against Mycobacterium tuberculosis mtFabH fatty acid condensing enzyme” (Bioorg Med Chem Lett, 2003).

target: T1, Mycobacterial beta-ketoacyl-[acyl-carrier-protein] synthase III (Mycobacterium tuberculosis, UniProt P9WNG3); test: In vitro inhibitory activity against the recombinant Mycobacterium tuberculosis Beta-ketoacyl-ACP synthase III mtFabH condensing enzyme.; set-up: species or system H37Rv
T1 sequence (P9WNG3 whole entry): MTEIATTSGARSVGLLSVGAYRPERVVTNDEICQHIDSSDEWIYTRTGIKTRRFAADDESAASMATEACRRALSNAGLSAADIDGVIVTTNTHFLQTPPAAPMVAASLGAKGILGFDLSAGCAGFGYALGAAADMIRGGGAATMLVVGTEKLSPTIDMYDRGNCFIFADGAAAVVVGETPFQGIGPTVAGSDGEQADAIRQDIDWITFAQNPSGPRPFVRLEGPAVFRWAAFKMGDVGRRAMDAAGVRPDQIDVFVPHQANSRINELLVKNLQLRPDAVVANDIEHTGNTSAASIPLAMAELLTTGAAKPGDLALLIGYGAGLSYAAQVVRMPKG
How it was run: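 Direct end-point scintillation proximity assay with E. coli-expressed recombinant mtFabH (1.0 nM), biotinylated malonyl-ecACP, and myristoyl-CoA in 100 mM sodium phosphate with 0.01% CHAPS and 1 mM DTT. Compounds in DMSO were tested from 500 down to 0.98. After a 5-min 30 °C preincubation, [3H]myristoyl-CoA was added and reacted 20 min at 30 °C. Ethanol quench, streptavidin beads, bead-bound radioactivity counted, IC50 derived.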

Structure (SMILES) | IC50 [µM]
CC1=C(O)C(C)(Cc2ccc(-c3ccc(C(C)(C)C)cc3)cc2)SC1=O (configuration not stated) | 25
CC1=C(O)C(C)(Cc2ccc(C(C)(C)C)cc2)SC1=O (configuration not stated) | 43
CC(=O)Nc1cccc(-c2ccc(CC3(C)SC(O)=C(C)C3=O)cc2)c1 (configuration not stated) | 119
CC1=C(O)C(C)(Cc2ccc(-c3ccccc3)cc2)SC1=O (configuration not stated) | 51
CC1=C(O)C(C)(Cc2ccc(-c3ccc(COCc4ccccc4)cc3)cc2)SC1=O (configuration not stated) | 17
CC1=C(O)C(C)(Cc2ccc(-c3ccc(CO)cc3)cc2)SC1=O (configuration not stated) | 19
CC1=C(O)C(C)(Cc2cccc(-c3ccccc3)c2)SC1=O (configuration not stated) | 215
COc1ccc(CC2(C)SC(O)=C(C)C2=O)cc1 (configuration not stated) | 155
COc1cccc(CC2(C)SC(O)=C(C)C2=O)c1 (configuration not stated) | > 500
CC1=C(O)C(C)(Cc2ccc(F)cc2F)SC1=O (configuration not stated) | 246
CC1=C(O)C(C)(Cc2cc(F)cc(F)c2)SC1=O (configuration not stated) | 263
CC1=C(O)C(C)(Cc2ccc(C)cc2)SC1=O (configuration not stated) | 112
CC1=C(O)C(C)(Cc2ccc(-c3ccc(C)cc3)cc2)SC1=O (configuration not stated) | 52
CC1=C(O)C(C)(Cc2ccc(-c3ccc(C=O)cc3)cc2)SC1=O (configuration not stated) | 29
CC1=C(O)C(C)(Cc2ccc(I)cc2)SC1=O (configuration not stated) | 153
CC1=C(O)C(C)(Cc2ccccc2)SC1=O (configuration not stated) | > 250
CC1=C(O)C(C)(Cc2cccc(Oc3ccccc3)c2)SC1=O (configuration not stated) | 52
